According to ChEMBL document CHEMBL1122773 (1984):
Values after ≈ are worked out from the molar mass of the structure shown.

Tests used:
Assay type in all cases: functional
Actinomyces naeslundii = test: In vitro antibacterial activity against the anaerobic Actinomyces naeslundii (Strain UC no.5920)
Bacteroides fragilis [1] = test: In vitro antibacterial activity against the anaerobic Bacteroides fragilis (Strain UC no.6864)
In short: (§1)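 Agar dilution with serial twofold drug dilutions in Schaedler broth mixed into molten Wilkens-Chalgren agar. Strains grown 48 h on Schaedler agar, suspended to 0.5 McFarland, and 0.001 mL spotted by replicator. All steps done anaerobically. Incubation 48 h at 37 °C. MIC is the least drug inhibiting growth; a faint film or fewer than three colonies scored negative.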

Bacteroides fragilis [2] = test: In vitro antibacterial activity against the anaerobic Bacteroides fragilis (Strain UC no.6862); in short: as §1
Bacteroides fragilis [3] = test: In vitro antibacterial activity against the anaerobic Bacteroides fragilis (Strain UC no.6428)
[4] = test system: Bacteroides thetaiotaomicron; test: In vitro antibacterial activity against the anaerobic Bacteroides thetaiotaomicron (Strain UC no.6512); in short: as §1
Clostridioides difficile [5] = test: In vitro antibacterial activity against the anaerobic Clostridium difficile (Strain UC no.6857); in short: as §1
Clostridioides difficile [6] = test: In vitro antibacterial activity against the anaerobic Clostridium difficile (Strain UC no.6860); in short: as §1
Clostridioides difficile [7] = test: In vitro antibacterial activity against the anaerobic Clostridium difficile (Strain UC no.6861); in short: as §1
Clostridium novyi = test: In vitro antibacterial activity against the anaerobic Clostridium novyi B(Strain UC no.6329); in short: as §1
Clostridium perfringens = test: In vitro antibacterial activity against the anaerobic Clostridium perfringens (Strain UC no.247)
[8] = test system: Paraclostridium bifermentans; test: In vitro antibacterial activity against the anaerobic Clostridium bifermentans (Strain UC no.6507); in short: as §1
Clostridium tertium = test: In vitro antibacterial activity against the anaerobic Clostridium tertium(Strain UC no.6508); in short: as §1
Escherichia coli = test: (§2) In vivo antibacterial activity against Escherichia coli(UC 311) infected mice after oral administration
In short: (§3)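 Fresh drug solutions were given subcutaneously (0.2 mL) or by oral intubation (0.5 mL), per line. Dosing was immediately after infection, then daily for 4 consecutive days, with 3 further days of observation. CD50 was calculated by Spearman-Karber.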

Eubacterium limosum = test: In vitro antibacterial activity against the anaerobic Eubacterium limosum(Strain UC no.6515); in short: as §1
[9] = test system: Fusobacterium necrophorum; test: In vitro antibacterial activity against the anaerobic Fusobacterium necrophorum (Strain UC no.6568); in short: as §1
Fusobacterium nucleatum [10] = test: In vitro antibacterial activity against the anaerobic Fusobacterium nucleatum (Strain UC no.6324); in short: as §1
Fusobacterium nucleatum [11] = test: In vitro antibacterial activity against the anaerobic Fusobacterium nucleatum (Strain UC no.6516); in short: as §1
Klebsiella pneumoniae [12] = test: In vivo antibacterial activity against Klebsiella pneumoniae(UC no 58) infected mice after sc administration; in short: as §3
Pasteurella multocida [13] = test: In vitro antibacterial activity against the aerobic Pasteurella multocida (Strain UC no.264)
In short: (§4)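 Broth microdilution in brain/heart infusion broth with twofold drug dilutions. Inoculum was a standardized suspension giving 10⁵ viable cells/mL final. Plates were incubated 20 h at 37 °C. MIC (mcg/mL) = lowest concentration with no visible growth.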

Pasteurella multocida [14] = test: In vivo antibacterial activity against Pasteurella multocida(UC no 264) infected mice after sc administration; in short: as §3
Plasmodium berghei [15] = test: In vivo activity against Plasmodium berghei in mice (Mus musculus) on oral administration
Plasmodium berghei [16] = test: In vivo activity against Plasmodium berghei in mice (Mus musculus) after subcutaneous dose (95% confidence interval)
Proteus vulgaris [17] = test: (§5) In vivo antibacterial activity against Proteus vulgaris(UC 347) infected mice after oral administration; in short: as §3
Proteus vulgaris [18] = test: In vivo antibacterial activity against Proteus vulgaris(UC no 347) infected mice after sc administration; in short: as §3
[19] = test system: Peptostreptococcus anaerobius; test: In vitro antibacterial activity against the anaerobic Peptostreptococcus anaerobius(Strain UC no.6321); in short: as §1
[20] = test system: Peptoniphilus asaccharolyticus; test: In vitro antibacterial activity against the anaerobic Peptococcus asaccharolyticus (Strain UC no.6214); in short: as §1
Finegoldia magna = test: In vitro antibacterial activity against the anaerobic Peptococcus magnus(Strain UC no.6258); in short: as §1
Cutibacterium acnes = test: In vitro antibacterial activity against the anaerobic Propionibacterium acnes(Strain UC no.6564); in short: as §1
Staphylococcus aureus [21] = test: In vitro antibacterial activity against the aerobic Staphylococcus aureus (Strain UC no.6687); in short: as §4
Staphylococcus aureus [22] = test: In vitro antibacterial activity against the aerobic Staphylococcus aureus (Strain UC no.6690); in short: as §4
Staphylococcus aureus [23] = test: In vivo antibacterial activity against Staphylococcus aureus (UC no 76) infected mice after sc administration (value in parenthesis is 95% confidence interval); in short: as §3
Streptococcus pneumoniae [24] = test: In vivo antibacterial activity against Streptococcus pneumoniae I (UC no 41) infected mice after sc administration (value in parenthesis is 95% confidence interval); in short: as §3
Streptococcus pneumoniae [25] = test: In vivo antibacterial activity against Streptococcus pneumoniae I(UC 41) infected mice after oral administration (value in parenthesis is 95% confidence interval); in short: as §3
Enterococcus faecalis = test: In vitro antibacterial activity against the aerobic […] (Strain UC no.694); in short: as §4
Staphylococcus aureus [26] = test: In vitro antibacterial activity against the aerobic Staphylococcus aureus (Strain UC no.6685); in short: as §4
[27] = test system: Staphylococcus epidermidis; test: In vitro antibacterial activity against the aerobic Staphylococcus epidermidis (Strain UC no.3389); in short: as §4
[28] = test system: Parabacteroides distasonis; test: In vitro antibacterial activity against the anaerobic Bacteroides distasonis (Strain UC no.6518)
Bacteroides fragilis [29] = test: In vitro antibacterial activity against the anaerobic Bacteroides fragilis (Strain UC no.6513); in short: as §1
Streptococcus pneumoniae [30] = test: In vivo antibacterial activity against Streptococcus pneumoniae III (UC no 3213) infected mice after sc administration (value in parenthesis is 95% confidence interval); in short: as §3
Bacteroides fragilis [31] = test: In vivo antibacterial activity against Bacteroides fragilis(UC no 6428) infected mice after sc administration
Klebsiella pneumoniae [32] = test: (§6) In vivo antibacterial activity against Klebsiella pneumoniae(UC 58) infected mice after oral administration; in short: as §3
Streptococcus pyogenes = test: In vivo antibacterial activity against Streptococcus pyogenes(UC 152) infected mice after oral administration (value in parenthesis is 95% confidence interval); in short: as §3
Mus musculus [33] = test: as §2; in short: as §3
Mus musculus [34] = test: In vivo antibacterial activity against Klebsiella pneumoniae (UC 58) infected mice after sc administration; in short: as §3
Mus musculus [35] = test: In vivo antibacterial activity against Pasteurella multocida (UC no 264) infected mice after sc administration; in short: as §3
Mus musculus [36] = test: In vivo antibacterial activity against Proteus vulgaris (UC no 347) infected mice after sc administration; in short: as §3
Mus musculus [37] = test: In vivo antibacterial activity against Streptococcus pneumoniae I(UC 41) infected mice after oral administration; in short: as §3
Mus musculus [38] = test: In vivo antibacterial activity against Streptococcus pyogenes(UC 152) infected mice after oral administration; in short: as §3
Mus musculus [39] = test: as §5; in short: as §3
Mus musculus [40] = test: In vivo antibacterial activity against Streptococcus pneumoniae III(UC 3213) infected mice after oral administration; in short: as §3
Mus musculus [41] = test: as §6; in short: as §3
Mus musculus [42] = test: In vivo antibacterial activity against Streptococcus pneumoniae I (UC 41) infected mice after sc administration; in short: as §3

## CC[C@@H]1CCN[C@H](C(=O)N[C@@H]([C@H]2O[C@H](SC)[C@H](O)[C@@H](O)[C@H]2O)[C@H](C)Cl)C1 [PIRLIMYCIN]
Actinomyces naeslundii
  MIC: 0.25 µg/mL (≈ 0.608 µM)
Bacteroides fragilis [1]
  MIC: 2 µg/mL (≈ 4.87 µM)
Bacteroides fragilis [2]
  MIC: 15.6 µg/mL (≈ 38 µM)
Bacteroides fragilis [3]
  MIC: 0.25 µg/mL (≈ 0.608 µM)
[4]
  MIC: 0.5 µg/mL (≈ 1.22 µM)
Clostridioides difficile [5]
  MIC: 125 µg/mL (≈ 304 µM)
Clostridioides difficile [6]
  MIC: 500 µg/mL (≈ 1220 µM)
Clostridioides difficile [7]
  MIC: 2 µg/mL (≈ 4.87 µM)
Clostridium novyi
  MIC: 0.12 µg/mL (≈ 0.292 µM)
Clostridium perfringens
  MIC: 0.12 µg/mL (≈ 0.292 µM)
[8]
  MIC: 0.06 µg/mL (≈ 0.146 µM)
Clostridium tertium
  MIC: 7.8 µg/mL (≈ 19 µM)
Escherichia coli
  CD50: >400 mg/kg
Eubacterium limosum
  MIC: 2 µg/mL (≈ 4.87 µM)
[9]
  MIC: 0.06 µg/mL (≈ 0.146 µM)
Fusobacterium nucleatum [10]
  MIC: 0.06 µg/mL (≈ 0.146 µM)
Fusobacterium nucleatum [11]
  MIC: 0.12 µg/mL (≈ 0.292 µM)
Klebsiella pneumoniae [12]
  CD50: >320 mg/kg
Pasteurella multocida [13]
  MIC: 62.5 µg/mL (≈ 152 µM)
Pasteurella multocida [14]
  CD50: >160 mg/kg
Plasmodium berghei [15]
  CD50: >50 mg/kg
Plasmodium berghei [16]
  CD50: 16 mg/kg
Proteus vulgaris [17]
  CD50: >400 mg/kg
Proteus vulgaris [18]
  CD50: >160 mg/kg
[19]
  MIC: 0.12 µg/mL (≈ 0.292 µM)
[20]
  MIC: 0.25 µg/mL (≈ 0.608 µM)
Finegoldia magna
  MIC: 0.06 µg/mL (≈ 0.146 µM)
Cutibacterium acnes
  MIC: 0.12 µg/mL (≈ 0.292 µM)
Staphylococcus aureus [21]
  MIC: 0.2 µg/mL (≈ 0.487 µM)
Staphylococcus aureus [22]
  MIC: 0.2 µg/mL (≈ 0.487 µM)
Staphylococcus aureus [23]
  CD50: 0.4 mg/kg
Streptococcus pneumoniae [24]
  CD50: 1.7 mg/kg
Streptococcus pneumoniae [25]
  CD50: 20.3 mg/kg
Enterococcus faecalis
  MIC: 6.25 µg/mL (≈ 15.2 µM)
Staphylococcus aureus [26]
  MIC: > 25 µg/mL
[27]
  MIC: 0.2 µg/mL (≈ 0.487 µM)
[28]
  MIC: < 0.03 µg/mL
Bacteroides fragilis [29]
  MIC: 0.12 µg/mL (≈ 0.292 µM)
Streptococcus pneumoniae [30]
  CD50: 2.7 mg/kg
Bacteroides fragilis [31]
  CD50: <6.25 mg/kg
Klebsiella pneumoniae [32]
  CD50: >400 mg/kg
Streptococcus pyogenes
  CD50: 2.9 mg/kg

## CCC[C@@H]1C[C@@H](C(=O)N[C@@H]([C@H]2O[C@H](SC)[C@H](O)[C@@H](O)[C@H]2O)[C@H](C)Cl)N(C)C1 [CLINDAMYCIN]
Mus musculus [33]
  CD50: >400 mg/kg
Mus musculus [34]
  CD50: >320 mg/kg
Mus musculus [35]
  CD50: >160 mg/kg
Mus musculus [36]
  CD50: >160 mg/kg
Mus musculus [37]
  CD50: 45.5 mg/kg
Mus musculus [38]
  CD50: 12.3 mg/kg
Mus musculus [39]
  CD50: >400 mg/kg
Mus musculus [40]
  CD50: 37.9 mg/kg
Mus musculus [41]
  CD50: >400 mg/kg
Mus musculus [42]
  CD50: 40 mg/kg
